# From PubChem
# bIAP act: intestinal alkaline phosphatase (bovine) activation; purified bovine IAP, CDP-star luminescence, 30 min; hits give high values; fold of DMSO-control signal, blank-subtracted; activation factor at 20 µM; actives 0.17% (n = 200,000); AID 1016;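 active = activation factor of 2 or more at 20 µM, a signal rise over negative controls twice the positive control's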
# bIAP inhibitor: intestinal alkaline phosphatase (bovine) inhibition; 190,000 tested, under 10 active; inhibition, % at 20 µM; purified bovine IAP, CDP-star luminescence, 30 min;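 active = over 50% inhibition of intestinal alkaline phosphatase at 20 µM in the single-dose screen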
#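 System: purified bovine intestinal alkaline phosphatase (IAP) enzyme; Input: IAP diluted 1/65,000,000 in the well; Measured by: CDP-star luminescence signal; Compound dosing: 20 µM single dose; Incubation: 30 min reaction at room temperature.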
# hIAP act: human IAP activation | P09923 | purified human IAP, CDP-Star luminescence, 30 min; hits give high values; 1 = vehicle-only enzyme, 0 = enzyme-free background | activation factor at 10 µM | actives 0.16% (n = 330,000) | AID 2524;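 active = activation factor of the enzyme at least 2-fold when tested at 20 µM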
# Target sequence (P09923 whole entry, looked up): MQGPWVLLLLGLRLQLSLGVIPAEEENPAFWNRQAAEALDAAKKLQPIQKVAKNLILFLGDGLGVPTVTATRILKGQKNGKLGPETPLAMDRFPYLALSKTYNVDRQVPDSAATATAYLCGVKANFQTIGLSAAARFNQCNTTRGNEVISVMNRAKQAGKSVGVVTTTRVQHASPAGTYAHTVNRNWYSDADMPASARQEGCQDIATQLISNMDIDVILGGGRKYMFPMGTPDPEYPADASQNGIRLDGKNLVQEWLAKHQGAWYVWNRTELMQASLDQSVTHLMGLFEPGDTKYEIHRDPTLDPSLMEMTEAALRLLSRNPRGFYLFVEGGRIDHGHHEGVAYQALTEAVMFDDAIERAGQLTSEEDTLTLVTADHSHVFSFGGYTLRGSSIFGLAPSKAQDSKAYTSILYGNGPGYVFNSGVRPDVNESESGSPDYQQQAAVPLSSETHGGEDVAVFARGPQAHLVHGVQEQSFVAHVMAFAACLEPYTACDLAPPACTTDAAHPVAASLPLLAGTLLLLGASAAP
# hIAP block: human IAP inhibition; actives 0.12% (n = 330,000); inhibition, % at 10 µM; purified IAP, CDP-Star luminescence, 30 min;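 active = inhibition reaching a set limit with compound at 10 µM in the primary screen, cut at about 35% in these data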
# mIAP activ: mouse IAP activation | activation factor at 10 µM | actives 0.24% (n = 330,000) | muIAP, CDP-Star luminescence, 30 min; hits give high values; 1 = vehicle-only enzyme signal, 0 = enzyme-free wells;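 active = activation factor of at least 2 at 20 µM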
#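 Assay system: mouse IAP enzyme; Reagent: CDP-Star chemiluminescent phosphatase substrate; Compound: DMSO-dissolved test compounds; Incubation: 30 min, room temperature; Technique: luminescence from enzymatic CDP-Star hydrolysis; Controls: DMSO-only wells and no-enzyme negative control.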
# mIAP inh: mouse IAP inhibition. actives 0.2% (n = 330,000). purified mouse IAP, CDP-Star luminescence, 30 min. inhibition, % at 10 µM. AID 2806;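 active = inhibition of at least 40% at 10 µM in the primary screen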
# Numbers stand for hits; 0 = inactive; - = no result given. The list is not random: actives were taken first. Their share in the collection is about 0.72%.
SMILES,bIAP act,bIAP inhibitor,hIAP act,hIAP block,mIAP activ,mIAP inh
CCC(C)(C)NC(=O)C(c1cccs1)N(C(=O)c1ccn[nH]1)c1cccc(OC)c1 (centres undefined),2.1,0,0,0,0,0
CN(C(=O)c1ccncc1)c1ccccc1,-,-,0,0,0,0
CCOC(=O)C(=O)Nc1nnc(C2CCCCC2)s1,0,0,0,0,0,0
Cc1ccc2[nH]c(=O)c(C(c3nnnn3CCc3ccccc3)N3CCOCC3)cc2c1 (centres undefined),0,0,0,0,0,45.9
O=C(NNC(=O)c1cc2cc(OC(F)(F)F)ccc2[nH]1)c1ccc(Cl)cc1,-,-,0,0,0,0
O=C(Nc1cccc(Cl)c1)N1CCN(C2c3ccccc3-c3ccccc32)CC1,-,-,0,0,2.09,0
Cn1c(N=Nc2ccccc2)nc2ccccc21,0,-,0,0,0,0
CCc1ccc(NC(=O)Nc2cccc(OC)c2)cc1,0,0,0,0,2.5,0
COc1ccc(NC(=O)c2cc([N+](=O)[O-])ccc2NC(=O)CNCc2ccccn2)c(OC)c1,-,-,0,0,0,0
Fc1c(F)c(F)c(N/N=C/c2c[nH]c3ccccc23)c(F)c1F,2.7,0,0,0,0,0
CCc1ccc(N=Nc2ccc(O)c3[nH]cnc23)cc1,-,-,0,0,0,40.1
COc1cccc(NC(=O)Nc2cc(NC(=O)Nc3cccc(OC)c3)c(C)nc2C)c1,0,0,0,0,2,0
CN(C)c1ccc(N=Nc2nc3ccccc3n2C)cc1,-,-,0,0,0,42.2
Cc1ccc(CNC(=O)Nc2ccc(Cl)cc2)cc1,-,-,0,0,0,0
COc1ccc(/C=N/Nc2cc(=O)n(C)c(=O)n2C)cc1OC,2,0,0,0,0,0
Cc1cc(Cl)ccc1NC(=S)NCc1ccccc1Cl,0,0,0,0,2.6,0
O=C(Nc1ccc(Cl)c(Cl)c1)Nc1nc(-c2ccccc2)cs1,0,0,0,0,2.1,0
Cc1cc(N2CCC(C)CC2)nc2cccc(O)c12,0,0,0,0,0,0
Cc1nc2c3ccccc3nc(NNC(=O)CCC(=O)N3CCN(c4ccccc4F)CC3)n2n1,-,-,0,0,0,0
N=C(c1ccc([N+](=O)[O-])cc1)N1CCCCCC1,0,0,0,0,0,0
COc1cccc(C2(c3cccc(OC)c3)CC2C(=O)Nc2cccc3ccccc23)c1 (centres undefined),0,0,0,0,0,0
Cc1nnc(NC2=NCCC2)s1,0,0,0,0,0,0
N#Cc1c(N)nc(SC2CCCCC2=O)c(C#N)c1-c1ccco1 (centres undefined),-,-,0,0,0,0
CC(C)CN(C(=O)COC(=O)c1cccn1C)c1c(N)n(Cc2ccccc2)c(=O)[nH]c1=O,-,-,0,0,0,0
Cc1ccc(Cn2cnc3sc4c(c3c2=O)CCC4)c(C)c1,0,0,0,0,0,0
SMILES,bIAP act,bIAP inhibitor,hIAP act,hIAP block,mIAP activ,mIAP inh
O=c1c([N+](=O)[O-])cccn1Cc1cccc(Br)c1,-,-,0,0,0,0
Fc1ccc(CNC(=S)Nc2cccc(Cl)c2)cc1,0,0,0,0,2.4,0
CN(C)/C=C/c1oc2ccc(O)cc2c1[N+](=O)[O-],0,0,0,46.3,0,0
Cc1oc(-c2cc(F)ccc2F)nc1CN1CCN(c2cnccn2)CC1,0,0,0,0,0,0
CCCCCCCCCCCCCCCCn1cc[n+](CC(C)=O)c1,5.2,0,-,-,-,-
O=C(NCCSCc1ccco1)Nc1cc(Cl)cc(Cl)c1,-,-,0,0,2.4,0
N#Cc1ccc(NC(=O)Nc2ccc(Cl)cc2)cc1,0,0,0,0,2.2,0
Cc1ccccc1N(CC(=O)N1CCN(c2ccccc2)CC1)S(C)(=O)=O,0,0,0,0,0,0
FC(F)(F)c1ccc(NC(=S)NC2CCCCC2)cc1,0,0,0,0,2.7,0
CC(c1ccccc1)N1CCn2c(nc3cc(NC(=O)NC4CCCCC4)ccc32)C1 (centres undefined),2.5,0,-,-,-,-
Cc1cccc(NC(=O)Nc2ccc3c(c2)CCC3)c1,-,-,0,0,2.9,0
CCn1nc(NS(=O)(=O)c2ccccc2)c2cc3cc(C)ccc3nc21,-,-,0,0,0,0
Cc1ccc(S(=O)(=O)N(C)C)cc1NC(=S)NC(C)CCCC(C)C (centres undefined),0,0,0,0,3.9,0
CCC(NC(=O)Nc1cc(OC)c(OC)c(OC)c1)(C(F)(F)F)C(F)(F)F,0,0,0,0,2.1,0
Cc1cc(C)cc(N(CC(=O)NC(C)C)C(=O)CCC(=O)Nc2ccccn2)c1,-,-,0,0,0,0
C=CCN1C(=O)/C(=C/c2ccc(-c3ccc(F)cc3)o2)SC1=S,-,-,0,37,0,0
CN(C)CCNC(=S)Nc1ccc(-c2nc3ccccc3[nH]2)cc1,0,0,0,0,0,0
Cc1cccc(C(=O)c2cn[nH]c2-c2ccc(C)cc2O)c1,-,-,0,0,0,0
CC(NC(=S)NCCc1ccccc1)C(c1cccs1)N1CCN(Cc2ccccc2)CC1 (centres undefined),0,-,0,0,5.3,0
NC(=O)C1CCN(C(c2ccccc2Cl)c2nnnn2CC2CCCO2)CC1 (centres undefined),0,0,0,0,0,0
COc1cccc(OCC(Cn2c(C)nc3ccccc32)OC(C)=O)c1 (centres undefined),0,0,0,0,0,0
Cc1cc(C)nc(N2CCCC(C(=O)Nc3nc4ccc(S(C)(=O)=O)cc4s3)C2)n1 (centres undefined),5.3,0,0,0,0,0
O=S(=O)(O)c1cc(O)ccc1O,-,-,0,0,0,0
Fc1ccc(C2CC(c3cccs3)=NN2c2ccccc2)cc1 (centres undefined),0,0,0,0,2.3,0
OCCNc1ncnc2c1c(-c1ccccc1)c(-c1ccccc1)n2Cc1ccco1,0,0,0,0,0,0
SMILES,bIAP act,bIAP inhibitor,hIAP act,hIAP block,mIAP activ,mIAP inh
C[C@@H](C(=O)Nc1ccc2ccccc2c1)[C@@H]1C[C@@]1(C)[C@@H](NC(=O)c1ccccc1)c1ccccc1,0,0,0,0,2.3,0
CC(C)c1ccc(NC(=O)C(c2ccccc2)N2CC(=O)Nc3ccccc32)cc1 (centres undefined),0,0,0,0,2.08,0
COc1cc(/C=C2\CC/C(=C\c3cc(OC)c(O)c(OC)c3)C2=O)cc(OC)c1O,0,-,0,0,0,56
Cc1noc(NS(=O)(=O)c2ccc(NC(=O)CC(C)C)cc2)c1C,-,-,0,0,0,0
NS(=O)(=O)c1ccc(N2N=C(c3ccccc3)CC2c2ccc(F)cc2)cc1 (centres undefined),0,0,0,0,2.1,0
Cc1c(C)n(Cc2ccccc2)c2ccc(C(=O)OCCCN(C)C)cc12,2.2,0,0,0,0,0
